Data as given in ChEMBL document CHEMBL1159018, “(-)-agelasidine C and (-)-agelasidine D, two new hypotaurocyamine diterpenoids from the Caribbean sea sponge Agelas clathrodes” (J Nat Prod, 1992).
Converted amounts (≈) assume the structure as drawn. The source made the active and inactive calls. The rule behind the calls is not given here.

Assays:
Staphylococcus aureus [1] = experiment: Antimicrobial activity against Staphylococcus aureus at 1.9 mg/ml by standard disk assay; type: functional, organism-based
How it was run: (§1)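 Tested at one concentration only, 1.9 mg/ml.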

[2] = Cytotoxicity against CHOK1 cells; type: cell-based, Cricetulus griseus; settings: chinese hamster, CHO-K1 cells; read-out: ED50 (the source's name)
How it was run: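 CHO-K1 cell growth inhibition, reported as ED50 in µg/ml.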

Klebsiella pneumoniae [3] = experiment: Antimicrobial activity against Klebsiella pneumoniae at 1.9 mg/ml by standard disk assay; type: functional, organism-based; how it was run: as §1
Proteus vulgaris [4] = experiment: Antimicrobial activity against Proteus vulgaris at 1.9 mg/ml by standard disk assay; type: functional, organism-based; how it was run: as §1
Staphylococcus aureus [5] = experiment: Antimicrobial activity against Staphylococcus aureus by standard disk assay; type: functional, organism-based; how it was run: as §1
Escherichia coli = experiment: Antimicrobial activity against Escherichia coli by standard disk assay; type: functional, organism-based
Hafnia alvei = experiment: Antimicrobial activity against Hafnia alvei by standard disk assay; type: functional, organism-based
Klebsiella pneumoniae [6] = experiment: Antimicrobial activity against Klebsiella pneumoniae by standard disk assay; type: functional, organism-based; how it was run: as §1
Proteus vulgaris [7] = experiment: Antimicrobial activity against Proteus vulgaris by standard disk assay; type: functional, organism-based; how it was run: as §1

Compound	Activity (Staphylococcus aureus [1])	CC50 [2] [µg/mL]	Activity (Klebsiella pneumoniae [3])	Activity (Proteus vulgaris [4])	Activity (Staphylococcus aureus [5])	Activity (Escherichia coli)	Activity (Hafnia alvei)	Activity (Klebsiella pneumoniae [6])	Activity (Proteus vulgaris [7])
CC1=CCC[C@H](C)[C@@]1(C)CC/C(C)=C/CC/C(C)=C/CS(=O)(=O)CCNC(=N)N	Active	5.7 (≈ 13.5 µM)	Active	Active					
CC1=CCC[C@H](C)[C@@]1(C)CC/C(C)=C/CC/C(=C/CS(=O)(=O)CCNC(=N)N)CO		2.21 (≈ 5.03 µM)			Active	Active	Active	Active	Active
